Laboratory results from ChEMBL document CHEMBL3526126, “Amide hydrolysis of a novel chemical series of microsomal prostaglandin E synthase-1 inhibitors induces kidney toxicity in the rat” (Drug Metab Dispos, 2013).

Tests used:
Rattus norvegicus [1] = test: Toxicity in Wistar Hannover rat kidney assessed as increase in organ weight at 1000 umol/kg, po qd administered for 7 days measured on day 7 by necroscopic analysis; assay type: organism-based; conditions: in vivo, 168 h
Rattus norvegicus [2] = test: Toxicity in Wistar Hannover rat kidney assessed as presence of dilated tubules with cellular remnants within lumen at 1000 umol/kg, po qd administered for 7 days measured on day 7 by necroscopic analysis; assay type: organism-based; conditions: in vivo, 168 h
Rattus norvegicus [3] = test: Toxicity in Wistar Hannover rat kidney assessed as presence of dilated tubules mixed with basophils at 1000 umol/kg, po qd administered for 7 days measured on day 7 by necroscopic analysis; assay type: organism-based; conditions: in vivo, 168 h
Rattus norvegicus [4] = test: Toxicity in Wistar Hannover rat kidney assessed as dilated tubules with hypertrophic nuclei and cytoplasm at 1000 umol/kg, po qd administered for 7 days measured on day 7 by necroscopic analysis; assay type: organism-based; conditions: in vivo, 168 h
Rattus norvegicus [5] = test: Toxicity in Wistar Hannover rat kidney assessed as hemorrhage in renal pelvis at 1000 umol/kg, po qd administered for 7 days measured after day 8 by hematoxylin/eosin staining-based light microscopic analysis; assay type: organism-based; conditions: in vivo, 168 h
Summary of the method: (§1)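 Wistar Hannover rats, about 8 weeks old, were gavaged once daily (10 ml/kg) for 7 days. One day after the last dose they were killed by carotid exsanguination under isoflurane/oxygen. Kidneys were fixed in buffered formalin, embedded in paraffin, sectioned, stained with hematoxylin and eosin, and examined by light microscopy.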

Rattus norvegicus [6] = test: Toxicity in Wistar Hannover rat kidney assessed as free crystals in renal pelvis at 1000 umol/kg, po qd administered for 7 days measured after day 8 by hematoxylin/eosin staining-based light microscopic analysis; assay type: organism-based; conditions: in vivo, 168 h; summary of the method: as §1
Rattus norvegicus [7] = test: Toxicity in Wistar Hannover rat kidney assessed as transitional cell hyperplasia at 1000 umol/kg, po qd administered for 7 days measured after day 8 by hematoxylin/eosin staining-based light microscopic analysis; assay type: organism-based; conditions: in vivo, 168 h; summary of the method: as §1
Rattus norvegicus [8] = test: Toxicity in Wistar Hannover rat kidney assessed as increase in plasma urea level at 1000 umol/kg, po qd administered for 7 days measured on day 7; assay type: organism-based; conditions: in vivo, 168 h
Summary of the method: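 Wistar Hannover rats, about 8 weeks old, were acclimatized about 2 weeks and randomized by body weight. Dosing was by oral gavage (10 ml/kg) once daily for 7 days, with vehicle controls. At the end of dosing, plasma (lithium heparin) was taken from the orbital plexus under isoflurane/oxygen anaesthesia, and urea and creatinine were measured.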

Rattus norvegicus [9] = test: Toxicity in Wistar Hannover rat kidney assessed as tubular degeneration /regeneration at 500 umol/kg, po qd administered for 7 days […]; assay type: organism-based; conditions: in vivo, 168 h; summary of the method: as §1
[10] = Drug metabolism in Sprague-Dawley rat hepatocytes assessed as formation of 4-(phenylethynyl)benzoic acid metabolite hyd at 1 to 10 uM by LC-MS analysis; assay type: ADME, cell-based, Hepatocyte
Summary of the method: (§2)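 Hepatocytes at 1 × 10^6 cells/ml in William's medium incubated at 37°C with gentle shaking under 5% CO2. Substrate was at […]. Metabolites were analysed by LC-MS.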

[11] = Drug metabolism in Sprague-Dawley rat hepatocytes assessed as formation of 4-(phenylethynyl)benzoic acid metabolite hyd at 1 to 10 uM by radio monitoring method; assay type: ADME, cell-based, Hepatocyte
Summary of the method: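 Hepatocytes at 1 × 10^6 cells/ml in William's medium were incubated at 37°C with gentle shaking under 5% CO2, with substrate at […]. Separation was on an Atlantis T3 column (100 × 4.6 mm) at 1 ml/min, split 1:20 to the ion source and a flow scintillation monitor. Scintillation cocktail was added at 4 ml/min through a 0.5 ml flow cell.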

[12] = Drug metabolism in Sprague-Dawley rat hepatocytes assessed as formation of benzene-1,2-disulfonamide metabolite M1 at 1 to 10 uM by LC-MS analysis; assay type: ADME, cell-based, Hepatocyte; summary of the method: as §2
Rattus norvegicus [13] = test: Drug metabolism in Wistar Hannover rat assessed as formation of oxidized and sulfate-conjugated metabolite in plasma at 500 umol/kg, po qd administered for 7 days measured on day 7 by LC-MS analysis; assay type: ADME, organism-based; conditions: in vivo, 168 h
Rattus norvegicus [14] = test: Drug metabolism in Wistar Hannover rat assessed as formation of 4-(phenylethynyl)benzoic acid metabolite conjugated with mono-oxidized metabolite in plasma at 500 umol/kg, po qd administered for 7 days measured on day 7 by LC-MS analysis; assay type: ADME, organism-based; conditions: in vivo, 168 h
Rattus norvegicus [15] = test: Drug metabolism in Wistar Hannover rat assessed as formation of 4-(phenylethynyl)benzoic acid conjugated with mono-oxidized and sulfate conjugated matabolite in plasma at 500 umol/kg, po qd administered for 7 days measured on day 7 by LC-MS analysis; assay type: ADME, organism-based; conditions: in vivo, 168 h
[16] = Drug metabolism in cryopreserved human hepatocytes assessed as amide hydrolysis at 1 to 10 uM by LC-MS analysis; assay type: ADME, cell-based, Hepatocyte; summary of the method: as §2
[17] = Drug metabolism in Beagle dog hepatocytes assessed as amide hydrolysis at 1 to 10 uM by LC-MS analysis; assay type: ADME, cell-based, Canis lupus familiaris, Hepatocyte
Summary of the method: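 Cryopreserved male Beagle dog hepatocytes at 1 × 10^6 cells/ml in William's medium, shaken gently at 37°C under 5% CO2. Substrate was tested at two concentrations (1 and 10). Metabolites, including amide-hydrolysis products, were analysed by LC-MS.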

[18] = Drug metabolism in freshly prepared human hepatocytes assessed as amide hydrolysis at 1 to 10 uM by LC-MS analysis; assay type: ADME, cell-based, Hepatocyte; summary of the method: as §2
[19] = Cmax in Sprague-Dawley rat at 1000 umol/kg, po qd administered for 7 days measured on day 7; assay type: ADME, organism-based; set-up: dose 1000 umol/kg, route oral; conditions: in vivo
Summary of the method: (§3)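 Toxicity study 2: 2 female satellite rats per dose group. Dosing was once daily by oral gavage (10 ml/kg) for 7 days. Tail-vein EDTA blood was taken at 2, 4, 6, 7 and 24 h on day 1 and on day 7, then chilled and centrifuged to plasma. Parent and M1 were quantified by LC-MS/MS, with M1 measured in negative electrospray mode.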

[20] = AUC (0 to 24 hrs) in Sprague-Dawley rat at 1000 umol/kg, po qd administered for 7 days measured on day 7; assay type: ADME, organism-based; set-up: time < 24 hr, dose 1000 umol/kg, route oral; conditions: plasma; summary of the method: as §3
[21] = Cmax in Wistar Hannover rat at 1000 umol/kg, po qd measured on day 1; conditions: in vivo
[22] = Cmax in male Wistar Hannover rat at 500 umol/kg, po qd measured on day 1; conditions: in vivo
[23] = Cmax in male Wistar Hannover rat at 1000 umol/kg, po qd measured on day 1; conditions: in vivo
[24] = AUC (0 to 24 hrs) in Wistar Hannover rat at 1000 umol/kg, po qd measured on day 1; conditions: plasma
[25] = AUC (0 to 24 hrs) in male Wistar Hannover rat at 1000 umol/kg, po qd measured on day 1; conditions: plasma
[26] = AUC (0 to 24 hrs) in female Wistar Hannover rat at 500 umol/kg, po qd measured on day 1; conditions: plasma
[27] = Cmax in male Wistar Hannover rat at 500 umol/kg, po qd administered for 7 days measured on day 7; conditions: in vivo
[28] = Cmax in female Wistar Hannover rat at 500 umol/kg, po qd administered for 7 days measured on day 7; conditions: in vivo
[29] = AUC (0 to 24 hrs) in female Wistar Hannover rat at 500 umol/kg, po qd administered for 7 days measured on day 7; conditions: plasma

Drug metabolism [10]: metabolite_detected
Drug metabolism [11]: metabolite_detected
Drug metabolism [12]: metabolite_not_detected
Drug metabolism (Rattus norvegicus [13]): metabolite_detected
Drug metabolism (Rattus norvegicus [14]): metabolite_detected
Drug metabolism (Rattus norvegicus [15]): metabolite_detected
Drug metabolism [16]: metabolite_not_detected
Drug metabolism [17]: metabolite_not_detected
Drug metabolism [18]: metabolite_not_detected
Cmax [19]: 95 µM
AUC at 24 h [20]: 990 µM·h
Cmax [21]: 105 µM
Cmax [22]: 73 µM
Cmax [23]: 46 µM
AUC(0-t) at 24 h [24]: 1370 µM·h
AUC(0-t) at 24 h [25]: 610 µM·h
AUC(0-t) at 24 h [26]: 450 µM·h
Cmax [27]: 68 µM
Cmax [28]: 39 µM
AUC at 24 h [29]: 430 µM·h
Structure (SMILES): NS(=O)(=O)c1ccccc1S(=O)(=O)NC(=O)c1ccc(C#Cc2ccccc2)cc1
Activity (Rattus norvegicus [1]): Toxic
Activity (Rattus norvegicus [2]): Toxic
Activity (Rattus norvegicus [3]): Toxic
Activity (Rattus norvegicus [4]): Toxic
Activity (Rattus norvegicus [5]): Toxic
Activity (Rattus norvegicus [6]): Toxic
Activity (Rattus norvegicus [7]): Toxic
Activity (Rattus norvegicus [8]): Toxic
Activity (Rattus norvegicus [9]): Toxic
